Measurements as given in ChEMBL document CHEMBL4028810, “Synthesis and biological evaluation of novel chalcone derivatives as a new class of microtubule destabilizing agents” (Eur J Med Chem, 2017).

How the values were obtained:
NCI-H460 [1] = experiment: Induction of apoptosis in human NCI-H460 cells assessed as live cells at 5 uM after 24 hrs by Annexin V-FITC/propidium iodide staining based flow cytometric method (reference value: 95.8%); assay type: functional
NCI-H460 [2] = experiment: Induction of apoptosis in human NCI-H460 cells assessed as late apoptotic cells at 5 uM after 24 hrs by Annexin V-FITC/propidium iodide staining based flow cytometric method (reference value: 0.839%); assay type: functional
NCI-H460 [3] = experiment: Cell cycle arrest in human NCI-H460 cells assessed as increase in accumulation at G2-phase after 48 hrs by propidium iodide staining based flow cytometric method; assay type: functional
NCI-H460 [4] = experiment: Disruption of mitochondrial membrane potential in human NCI-H460 cells assessed as collapse of mitochondrial membrane potential at 5 uM after 24 hrs by JC-1 staining based flow cytometric method (reference value: 1.98%); assay type: functional
In short: (§1)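 NCI-H460 cells were treated 24 h at 5 or 10 µM, with untreated cells as control. The medium was replaced, and the JC-1 probe was added 20 min later. Cells were then pelleted at 2000 rpm, washed twice in ice-cold PBS and analysed by flow cytometry with excitation at 488 nm and emission at 530 and 590 nm.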

NCI-H460 [5] = experiment: Induction of apoptosis in human NCI-H460 cells assessed as live cells at 10 uM after 24 hrs by Annexin V-FITC/propidium iodide staining based flow cytometric method (reference value: 95.8%); assay type: functional
HeLa = experiment: Cytotoxicity against human HeLa cells after 48 hrs by MTT assay; assay type: functional, cell-based
In short: (§2)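 Log-phase cells were seeded at about 1 × 10⁵ cells/mL in 96-well plates and allowed to settle 12 h at 37 °C in 5% CO₂. Compounds were added at five concentrations for 48 h. Absorbance was read at dual wavelength 570/630 nm. Survival was expressed as a percentage of control, and IC50 was calculated by the Bliss method (n = 5). Each test was run in triplicate.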

SK-OV-3 = experiment: Cytotoxicity against human SKOV3 cells after 48 hrs by MTT assay; assay type: functional, cell-based; settings: SK-OV-3, 48 h; in short: as §2
MGC-803 = experiment: Cytotoxicity against human MGC803 cells after 48 hrs by MTT assay; assay type: functional, cell-based; settings: MGC-803, 48 h; in short: as §2
NCI-H460 [6] = experiment: Induction of apoptosis in human NCI-H460 cells assessed as necrotic cells at 5 uM after 24 hrs by Annexin V-FITC/propidium iodide staining based flow cytometric method (reference value: 1.84%); assay type: functional
NCI-H460 [7] = experiment: Induction of apoptosis in human NCI-H460 cells assessed as upregulation of Bax expression after 48 hrs by Western blot method; assay type: functional, cell-based
In short: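 NCI-H460 cells were treated 48 h at various concentrations. Cells were washed in ice-cold PBS and lysed on ice for 20 min, and lysates were spun at 20000 g and 4 °C for 5 min. Protein was quantified by BCA, and equal amounts were run on 12% SDS-PAGE and transferred to PVDF. Membranes were blocked in 5% milk/TBST, probed overnight at 4 °C with primary antibodies (β-actin as reference), then with peroxidase secondary for 2 h. Bands were detected by chemiluminescence.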

NCI-H460 [8] = experiment: Cell cycle arrest in human NCI-H460 cells assessed as accumulation at S-phase at 5 uM after 48 hrs by propidium iodide staining based flow cytometric method (reference value: 21.79%); assay type: functional
NCI-H460 [9] = experiment: Disruption of mitochondrial membrane potential in human NCI-H460 cells assessed as intact mitochondrial membrane potential at 5 uM after 24 hrs by JC-1 staining based flow cytometric method (reference value: 11.9%); assay type: functional; in short: as §1
NCI-H460 [10] = experiment: Disruption of mitochondrial membrane potential in human NCI-H460 cells assessed as intact mitochondrial membrane potential at 10 uM after 24 hrs by JC-1 staining based flow cytometric method (reference value: 11.9%); assay type: functional; in short: as §1

Structure (SMILES): COc1ccc(/C=C/C(=O)c2cc(OC)c(OC)c(OC)c2)cc1OCC(=O)Nc1ccccc1Cl
- Activity (NCI-H460 [1]): 83.6%
- Activity (NCI-H460 [2]): 3.45%
- Activity (NCI-H460 [3]): Dose-dependent effect
- Activity (NCI-H460 [4]): 3.13%
- Activity (NCI-H460 [5]): 22.7%
- IC50 (HeLa): 4.53 µM
- IC50 (SK-OV-3): 6.28 µM
- IC50 (MGC-803): 8.42 µM
- Activity (NCI-H460 [6]): 1.1%
- Activity (NCI-H460 [7]): Dose-dependent effect
- Activity (NCI-H460 [8]): 29%
- Activity (NCI-H460 [9]): 16.9%
- Activity (NCI-H460 [10]): 26.2%
